Experimental data from ChEMBL document CHEMBL4130343, “Design, synthesis, and evaluation of benzofuran derivatives as novel anti-pancreatic carcinoma agents via interfering the hypoxia environment by targeting HIF-1α pathway” (Eur J Med Chem, 2017).
The source made the active and inactive calls. No cut-off for these calls is given here.

Tests used:
[1] = test system: PANC-1; assay: Antitumor activity against human PANC1 cells xenografted in nude mouse assessed as decrease in tumor volume at 15 to 60 mg/kg, ip administered every 2 days for 21 days; type: functional, organism-based
In short: (§1)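 Female nude mice received 1×10^7 PANC-1 cells subcutaneously in the right flank. After 4 weeks, mice bearing tumors averaging 100 mm³ were randomized into five groups. Dosing was 15, 30 or 60 mg/kg i.p. every two days for 21 days. Tumor volume = width² × length/2; tumors were weighed at sacrifice, and body weight was monitored.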

[2] = test system: BXPC-3; assay: Antiproliferative activity against human BxPC3 cells after 48 hrs by MTT assay; type: functional, cell-based; details: BXPC-3, 48 h
In short: (§2)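 Cells were seeded at 5×10^5 cells/mL overnight and exposed to graded compound concentrations for 48 h. MTT (5 mg/mL stock) was added for 4 h at 37 °C, and formazan was dissolved in DMSO. Absorbance was read at 570 nm. IC₅₀ was fitted from the curves; values are mean ± SD, n = 3.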

[3] = test system: PANC-1; assay: Induction of apoptosis in human PANC1 cells assessed as late apoptotic cells at 0.1 uM after 24 hrs by annexin V/propidium iodide staining-based flow cytometric method (reference value: 2.65%); type: functional
[4] = Cmax in rat at 10 mg/kg, po after 0.083 to 24 hrs by LC-MS/MS method; type: ADME, organism-based; set-up: dose 10 mg/kg, route oral; details: in vivo
[5] = test system: Mus musculus; assay: Effect on HIF-1alpha expression in human PANC1 cells xenografted in nude mouse at 15 to 60 mg/kg, ip administered every 2 days for 21 days by immunohistochemical method; type: functional, organism-based
In short: (§3)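 Tumors came from the PANC-1 nude-mouse xenografts dosed at 15, 30 or 60 mg/kg i.p. every two days for 21 days. Tumor sections were stained immunohistochemically with antibodies against CD31, HIF-1α and VEGF.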

[6] = test system: HUVEC; assay: Antimigratory activity against HUVEC at 1 uM by wound-healing assay; type: functional, cell-based; details: Homo sapiens, TDE = time-dependent effect
In short: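 HUVEC monolayers at 90% confluence were switched to serum-free medium and scratched with a pipette tip. Compound was added under hypoxia (1% O₂, 94% N₂, 5% CO₂, 37 °C) in the presence of PANC-1 conditioned medium. Wound closure was imaged by inverted-phase microscope at 12 h and 24 h.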

[7] = test system: MDA-MB-231; assay: Antiproliferative activity against human MDA-MB-231 cells after 48 hrs by MTT assay; type: functional, cell-based; details: MDA-MB-231, 48 h; in short: as §2
[8] = target: Hypoxia-inducible factor 1-alpha (Homo sapiens) (UniProt Q16665); assay: Inhibition of HIF-1alpha in human PANC1 cells assessed as downregulation of VEGF mRNA levels under hypoxia condition after 24 hrs by qRT-PCR method; type: cell-based
Sequence of Hypoxia-inducible factor 1-alpha (Homo sapiens) (Q16665 whole entry, looked up): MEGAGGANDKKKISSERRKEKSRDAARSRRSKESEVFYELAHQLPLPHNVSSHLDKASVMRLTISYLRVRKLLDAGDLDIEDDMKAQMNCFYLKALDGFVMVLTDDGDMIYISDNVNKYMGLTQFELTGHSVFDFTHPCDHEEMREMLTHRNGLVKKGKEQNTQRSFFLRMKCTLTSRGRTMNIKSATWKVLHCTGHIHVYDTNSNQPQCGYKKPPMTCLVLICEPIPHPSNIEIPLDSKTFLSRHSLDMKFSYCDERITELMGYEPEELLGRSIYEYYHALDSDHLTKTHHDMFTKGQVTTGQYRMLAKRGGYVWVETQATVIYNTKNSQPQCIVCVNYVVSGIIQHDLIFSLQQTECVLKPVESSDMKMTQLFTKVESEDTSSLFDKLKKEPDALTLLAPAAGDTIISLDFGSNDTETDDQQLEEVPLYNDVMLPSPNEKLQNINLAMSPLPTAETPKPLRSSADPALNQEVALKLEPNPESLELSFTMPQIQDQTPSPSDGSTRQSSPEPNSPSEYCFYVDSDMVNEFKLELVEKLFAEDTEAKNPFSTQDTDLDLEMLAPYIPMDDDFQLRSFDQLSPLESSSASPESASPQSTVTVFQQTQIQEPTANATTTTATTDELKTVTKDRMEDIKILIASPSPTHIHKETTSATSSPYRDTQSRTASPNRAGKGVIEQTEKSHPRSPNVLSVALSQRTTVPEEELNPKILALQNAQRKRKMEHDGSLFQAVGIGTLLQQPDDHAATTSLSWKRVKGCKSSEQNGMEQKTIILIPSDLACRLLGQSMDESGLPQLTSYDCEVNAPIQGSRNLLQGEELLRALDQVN
In short: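 PANC-1 cells were exposed to hypoxia (1% O₂, 94% N₂, 5% CO₂, 37 °C) for 24 h with compound treatment. VEGF mRNA was measured by real-time qRT-PCR.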

[9] = Plasma concentration in rat at 10 mg/kg, iv after 36 hrs by LC-MS/MS method; type: ADME, organism-based
In short: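 Rats, n = 6 per group, each given a single 10 mg/kg dose. Blood was collected into heparinized tubes and centrifuged at 4 °C and 8000 rpm for 5 min. Plasma was analysed by LC–MS/MS.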

[10] = Half life in rat at 10 mg/kg, iv after 0.083 to 24 hrs by LC-MS/MS method; type: ADME, organism-based; details: in vivo
[11] = AUC (0 to t) in rat at 10 mg/kg, ip after 0.083 to 24 hrs by LC-MS/MS method; type: ADME, organism-based; set-up: dose 10 mg/kg, time 0.083-24 hr, route intraperitoneal; details: in vivo
[12] = test system: MCF7; assay: Antiproliferative activity against human MCF7 cells after 48 hrs by MTT assay; type: functional, cell-based; details: MCF7, 48 h; in short: as §2
[13] = test system: PANC-1; assay: Induction of apoptosis in human PANC1 assessed as increase in cleaved caspase-3 levels at 0.1 to 1 uM after 24 hrs by Western blot method; type: functional, cell-based
In short: (§4)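 PANC-1 cells were treated with graded compound concentrations for 24 h, then lysed. Proteins were separated by SDS-PAGE and blotted to PVDF. Blots were probed for PARP, cleaved PARP, caspase-3, cleaved caspase-3, caspase-9 and cleaved caspase-9, with GAPDH as loading control, and read by infrared imaging. Bands were quantified by densitometry as ratios normalized to GAPDH.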

[14] = test system: Mus musculus; assay: Downregulation of VEGF expression in human PANC1 cells xenografted in nude mouse at 15 to 60 mg/kg, ip administered every 2 days for 21 days by immunohistochemical method; type: functional, organism-based; in short: as §3
[15] = test system: PANC-1; assay: Induction of apoptosis in human PANC1 cells assessed as viable cells at 1 uM after 24 hrs by annexin V/propidium iodide staining-based flow cytometric method (reference value: 89.5%); type: functional; details: PANC-1, 24 h, read-out: Activity
[16] = test system: PANC-1; assay: Antitumor activity against human PANC1 cells xenografted in nude mouse assessed as inhibition of tumor weight at 60 mg/kg, ip administered every 2 days for 21 days relative to vehicle-treated control; type: functional; details: PANC-1, ip; in short: as §1
[17] = test system: PANC-1; assay: Induction of apoptosis in human PANC1 cells assessed as early apoptotic cells at 0.1 uM after 24 hrs by annexin V/propidium iodide staining-based flow cytometric method (reference value: 7.25%); type: functional
[18] = test system: PANC-1; assay: Induction of apoptosis in human PANC1 cells assessed as late apoptotic cells at 2 uM after 24 hrs by annexin V/propidium iodide staining-based flow cytometric method (reference value: 2.65%); type: functional
[19] = test system: PANC-1; assay: Induction of apoptosis in human PANC1 cells assessed as viable cells at 2 uM after 24 hrs by annexin V/propidium iodide staining-based flow cytometric method (reference value: 89.5%); type: functional; details: PANC-1, 24 h, read-out: Activity
[20] = test system: A549; assay: Antiproliferative activity against human A549 cells after 48 hrs by MTT assay; type: functional, cell-based; details: A549, 48 h; in short: as §2
[21] = test system: PANC-1; assay: Induction of apoptosis in human PANC1 assessed as increase in cleaved PARP levels at 0.1 to 1 uM after 24 hrs by Western blot method; type: functional, cell-based; in short: as §4
[22] = Bioavailability in rat at 10 mg/kg, ip after 0.083 to 24 hrs by LC-MS/MS method; type: ADME, organism-based; details: in vivo
[23] = test system: PANC-1; assay: Induction of apoptosis in human PANC1 cells assessed as viable cells at 0.1 uM after 24 hrs by annexin V/propidium iodide staining-based flow cytometric method (reference value: 89.5%); type: functional; details: PANC-1, 24 h, read-out: Activity
[24] = test system: PANC-1; assay: Induction of apoptosis in human PANC1 cells after 24 hrs by annexin V/propidium iodide staining-based flow cytometric method; type: functional, cell-based
[25] = Distribution co-efficient, log D of the compound at pH 7.4; type: physicochemical; details: buffer
In short: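 Intrinsic aqueous solubility and log D at pH 7.4 were measured on a pION Gemini Profiler.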

[26] = test system: PANC-1; assay: Induction of apoptosis in human PANC1 cells assessed as early apoptotic cells at 1 uM after 24 hrs by annexin V/propidium iodide staining-based flow cytometric method (reference value: 7.25%); type: functional
[27] = Cmax in rat at 10 mg/kg, iv after 0.083 to 24 hrs by LC-MS/MS method; type: ADME, organism-based; set-up: dose 10 mg/kg, route intravenous; details: in vivo
[28] = test system: HCT-116; assay: Antiproliferative activity against p53-deficient human HCT116 cells after 48 hrs by MTT assay; type: functional, cell-based; details: HCT-116, 48 h; in short: as §2
[29] = test system: HCT-116; assay: Antiproliferative activity against human HCT116 cells after 48 hrs by MTT assay; type: functional, cell-based; details: HCT-116, 48 h; in short: as §2
[30] = test system: PANC-1; assay: Induction of apoptosis in human PANC1 cells assessed as dead cells at 0.1 uM after 24 hrs by annexin V/propidium iodide staining-based flow cytometric method (reference value: 0.60%); type: functional

Cc1c(C(=O)NC2CCN(C)CC2)oc2ccc(N(Cc3ccc(Br)cc3)S(=O)(=O)c3ccc(Br)cc3)cc12
Activity [1]: Active
IC50 [2]: 650 nM
Activity [3]: 9.3%
Cmax [4]: 80.6 ng/mL
Activity [5]: inactive
inhibition [6]: Tde
IC50 [7]: 1900 nM
inhibition [8]: Dose-dependent effect
concentration at 36 h [9]: > 10 ng/mL
half-life [10]: 7.68 h
AUC(0-t) [11]: 6220 ng·h/mL
IC50 [12]: 2390 nM
Activity [13]: Active
Activity [14]: Active
viability at 1 µM [15]: 50.6%
inhibition in vivo at 60 mg/kg [16]: 75.8%
Activity [17]: 4.45%
Activity [18]: 51.15%
viability at 2 µM [19]: 44.7%
IC50 [20]: 2680 nM
Activity [21]: Active
bioavailability [22]: 86.1%
viability at 0.1 µM [23]: 85.5%
Activity [24]: Dose-dependent effect
logD [25]: 3.15
Activity [26]: 3.55%
Cmax [27]: 3100 ng/mL
IC50 [28]: 1610 nM
IC50 [29]: 1810 nM
Activity [30]: 0.8%
